Source: article PMC8769552 (Science Advances, 2022)

What was measured:
HDAC3 = format: biochemical, human; conditions: acid-extracted histones from HeLa cells, recombinant HDAC3
In short: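 Histones acid-extracted from HeLa cells (hypotonic sucrose/Triton wash, no-salt EDTA/EGTA step, 0.2 M H2SO4 overnight at 4°C, 20% TCA precipitation). 20 μg histones incubated with 0.2 μg recombinant human HDAC at 37°C for 1 or 4 h in tris buffer (50 mM tris/Cl, 137 mM NaCl, 2.7 mM KCl, 1 mM MgCl2, pH 8). Stopped by boiling 5 min in loading buffer; Western blot readout.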

HeLa cells = assay: Histone lactylation and acetylation in HeLa cells after inhibitor treatment; format: cell-based, human; conditions: 5-hour treatment, TMP195 5 μM, NAM 10 mM; for global histone lactylation levels: sodium butyrate 2 mM, TSA 1 μM, apicidin 1 μM
In short: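 HeLa cells treated 5 h with pan-HDAC inhibitors (2 mM or 1 μM), HDAC1–3-selective inhibitor (1 μM), class IIa-selective inhibitor (5 μM) or pan-sirtuin inhibitor (10 mM). Histone lactylation and acetylation by Western blot: blocked in 3% BSA/TBST 1 h at RT, primary antibody overnight at 4°C, LI-COR secondary 1:10,000 for 1 h, Odyssey imaging.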

HDAC2 = assay: Fluorogenic Michaelis-Menten assay; format: biochemical, human; conditions: K(D-la) versus K(L-la), Ac-LGK-AMC; stated for HDAC1/2
HDAC1 = HDAC1 (Homo sapiens, UniProt Q13547); assay: Fluorogenic Michaelis-Menten assay; format: biochemical; conditions: K(D-la) versus K(L-la), Ac-LGK-AMC; stated for HDAC1/2
Chain of HDAC1 (Q13547 whole entry): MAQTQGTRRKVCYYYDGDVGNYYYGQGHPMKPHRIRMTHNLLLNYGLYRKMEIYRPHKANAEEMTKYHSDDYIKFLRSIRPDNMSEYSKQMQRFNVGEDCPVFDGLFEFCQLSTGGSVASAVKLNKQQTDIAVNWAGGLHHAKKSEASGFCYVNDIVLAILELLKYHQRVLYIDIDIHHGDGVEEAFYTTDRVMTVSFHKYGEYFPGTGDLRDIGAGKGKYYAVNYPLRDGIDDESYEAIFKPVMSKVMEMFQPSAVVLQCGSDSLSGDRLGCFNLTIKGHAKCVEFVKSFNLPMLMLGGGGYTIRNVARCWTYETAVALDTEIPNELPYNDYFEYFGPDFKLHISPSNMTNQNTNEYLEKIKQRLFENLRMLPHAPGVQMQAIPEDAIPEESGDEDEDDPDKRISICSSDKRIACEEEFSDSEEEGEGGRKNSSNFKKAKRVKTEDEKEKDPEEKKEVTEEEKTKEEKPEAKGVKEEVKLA

HDAC3/NCoR2 = HDAC3/NCoR2 (Homo sapiens, UniProt O15379+Q9Y618); assay: Fluorogenic Michaelis-Menten assay; format: biochemical; conditions: K(D-la) versus K(L-la), Ac-LGK-AMC
Chain of HDAC3/NCoR2 (O15379 whole entry): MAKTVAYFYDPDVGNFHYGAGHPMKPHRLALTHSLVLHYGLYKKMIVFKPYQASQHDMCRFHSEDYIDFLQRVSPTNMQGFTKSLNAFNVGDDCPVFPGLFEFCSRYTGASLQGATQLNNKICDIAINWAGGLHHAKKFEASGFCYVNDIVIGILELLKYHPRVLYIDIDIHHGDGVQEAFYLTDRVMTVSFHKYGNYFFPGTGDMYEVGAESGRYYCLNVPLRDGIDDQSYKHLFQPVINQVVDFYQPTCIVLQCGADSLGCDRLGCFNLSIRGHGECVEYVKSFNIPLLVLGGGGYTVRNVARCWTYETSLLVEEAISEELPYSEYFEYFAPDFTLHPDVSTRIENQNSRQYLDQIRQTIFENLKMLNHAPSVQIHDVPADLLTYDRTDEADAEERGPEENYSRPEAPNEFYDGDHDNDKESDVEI
Chain of HDAC3/NCoR2 (Q9Y618 389-480 partner limits assumed): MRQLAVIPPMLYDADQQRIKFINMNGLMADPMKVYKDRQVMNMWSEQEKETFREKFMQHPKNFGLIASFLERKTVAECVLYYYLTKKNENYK

[1] = tested on: HEK293T whole-cell lysates; assay: Fluorogenic lysate deacylase assay; format: biochemical, human; conditions: 37°C, 60 min; for conversion of AMC substrate by whole-cell lysate: substrate 50 μM, lysate 30 μg per well, NAD+ 500 μM, tris buffer, n = 4
HDAC1–3 = assay: Fluorogenic substrate screening assay; format: biochemical, human; conditions: substrate 50 μM, HDACs 50 nM, tris buffer, 37°C, 60 min; n = 2

For `CC(/C=C/C(=O)NO)=C\[C@@H](C)C(=O)c1ccc(N(C)C)cc1` [TSA, trichostatin A], the “inhibition of HDAC3-mediated decrease of global histone lactylation” value (HDAC3) was “could be inhibited” and the “global histone lactylation levels” value (HeLa cells) was “increased global histone lactylation levels”.
In the case of Ac-Leu-Gly-Lys(D-La)-AMC [2c], the “fold higher kcat/KM for 2c than for 2b” value (HDAC2) is reported as greater than 6 fold, the “fold higher kcat/KM for 2c than for 2b” value (HDAC1) is reported as greater than 6 fold and the “fold higher kcat/KM for 2c than for 2b” value (HDAC3/NCoR2) is reported as 3.5 fold.
In the case of Ac-Ala-Pro-Arg-Lys(L-La)-AMC [1b], the “conversion of AMC substrate by whole-cell lysate” value [1] is reported as “able to remove the lactyl modifications, albeit to a lower extent than the corresponding Kac modification”.
In the case of `CCC(=O)CCCCC[C@@H]1NC(=O)[C@H]2CCCCN2C(=O)[C@H]([C@@H](C)CC)NC(=O)[C@H](Cc2cn(OC)c3ccccc23)NC1=O` [apicidin], the “inhibition of HDAC3-mediated decrease of global histone lactylation” value (HDAC3) is reported as “could be inhibited” and the “global histone lactylation levels” value (HeLa cells) is reported as “enhanced lactylation”.
For Ac-Gln-Pro-Lys-Lys(L-La)-AMC [4b], the “deacylase activity (AMC release)” value (HDAC1–3) was “measurable activity”.
With `NC(=O)c1cccnc1` [NAM, nicotinamide] the “effect of inhibitor on lysate deacylation of 1a–c” value ([1]; NAM 10 mM, substrates 50 μM) was “did not substantially change the outcome of the deacylation events”, the “histone Kac levels” value (HeLa cells) was “does not affect histone Kac levels” and the “global histone lactylation levels” value (HeLa cells) was “failed to affect histone lactylation levels substantially”.
`CC(C)(CNC(=O)c1cccc(-c2noc(C(F)(F)F)n2)c1)c1coc(-c2ccccc2)n1` [TMP195] was tested, and the “histone Kac levels” value (HeLa cells) was “lack of effect” and the “global histone lactylation levels” value (HeLa cells) was “failed to affect histone lactylation levels substantially”.
Ac-Ala-Pro-Arg-Lys(D-La)-AMC [1c] was tested, and the “conversion of AMC substrate by whole-cell lysate” value [1] was “converted to a larger extent than its K(L-la) counterpart”.
In the case of `CCCC(=O)[O-].[Na+]` [sodium butyrate], the “global histone lactylation levels” value (HeLa cells) is reported as “increased global histone lactylation levels”.
